# Reference: ChEMBL document CHEMBL1154990, “Three new cytochalasins produced by an endophytic fungus in the genus Rhinocladiella” (2000)
# How the values were obtained:
# SW-620 = assay: Cytotoxicity against human SW620 cells after 72 hrs; type: functional
# In short: (§1)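 Cells seeded at 2.5×10^4 cells/mL (150 μL per well) and preincubated ~24 h at 37 °C, 5% CO₂. Compounds dissolved at 1.0 mg/mL in MeOH (stock), 50 μL added, then serially diluted 4-fold for eight concentrations. After 72 h further incubation, cells fixed with HBSS–formaldehyde–water (1:1:8) for 10 min. Stained with 0.0075% crystal violet for 15 min. Concentration giving total cell kill (IC100) read.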
# HCT-116 = assay: Cytotoxicity against human HCT116 cells after 72 hrs; type: functional; in short: as §1
# [1] = Cytotoxicity against human A2780S cells after 72 hrs; type: functional, A2780; in short: as §1
structure (smiles),measurement,setting,value
CC1/C=C/C(=O)O[C@@]23C(=O)N[C@@H](Cc4ccccc4)[C@@H]2[C@H](C)[C@@]2(C)O[C@H]2[C@@H]3/C=C/CC(C)C1O (stereo partly specified),IC100,SW-620,15.6 µg/mL
same,IC100,HCT-116,3.91 µg/mL
same,IC100,[1],3.91 µg/mL
CC1CCC(=O)O[C@@]23C(=O)N[C@@H](Cc4ccccc4)[C@@H]2[C@H](C)[C@@]2(C)O[C@H]2[C@@H]3/C=C/CC(C)(O)C1=O (stereo partly specified),IC100,SW-620,62.5 µg/mL
same,IC100,HCT-116,15.6 µg/mL
same,IC100,[1],15.6 µg/mL
CC1CCC(=O)O[C@@]23C(=O)N[C@@H](Cc4ccccc4)[C@@H]2[C@H](C)[C@@]2(C)O[C@H]2[C@@H]3/C=C/CC(CO)C1=O (stereo partly specified),IC100,HCT-116,15.6 µg/mL
same,IC100,[1],3.91 µg/mL
C[C@H]1C/C=C/[C@H]2[C@@H]3O[C@]3(C)[C@@H](C)[C@H]3[C@H](Cc4ccccc4)NC(=O)[C@]32OC(=O)O/C=C/[C@@](C)(O)C1=O [CYTOCHALASIN E],IC100,SW-620,0.977 µg/mL
same,IC100,HCT-116,0.244 µg/mL
same,IC100,[1],<0.0153 µg/mL
